Active and inactive are the calls of the source. The calls are words filed in the database; no cut-off is given here.
Legend:
[1] = system: Rattus norvegicus; experiment: Natriuretic potency was evaluated as oral dose required to produce an excretion of 2 mequiv of Na+/Kg of rat body weight; type: functional
In short: (§1)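 Oral gavage in female rats fed glucose and water overnight. DOCA 5 mg sc is given 2 h before dosing, and rats are loaded with isotonic NaCl-KCl (40:60) to 3% body weight right after dosing. Na+ excretion is collected over 4 h, four rats/dose. ED2 is taken from a linear regression of Na+ excretion vs log dose.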

[2] = system: Canis familiaris; experiment: Natriuretic potency was evaluated as oral dose required to produce an excretion of 2 mequiv of Na+/Kg of dog body weight, ED5 value based on N=2 dogs/dose; type: functional, Canis lupus familiaris
In short: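 Conscious nonloaded female dogs dosed orally, two dogs/dose. ED5 is derived from a linear regression of Na+ excretion vs log dose.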

[3] = system: Rattus norvegicus; experiment: Natriuretic potency was evaluated as oral dose required to produce an excretion of 2 mequiv of Na+/Kg of rat body weight, ED2 value based on N=4 rats/dose; type: functional; in short: as §1
[4] = system: Rattus norvegicus; experiment: Natriuretic potency was evaluated as oral dose required to produce an excretion of 2 mequiv of Na+/Kg of rat body weight; IA means Inactive; type: functional, organism-based; in short: as §1
[5] = organism: Rattus norvegicus; experiment: Glomerular filtration rate (per one kidney) per 100 g body weight of rat; type: functional
In short: (§2)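 Male adult Sprague-Dawley rats infused with Ringer's solution at 2 mL/100 g per h plus [3H]inulin (100 μCi/h). Two 30-min urine collections with midpoint blood samples form the control period. A single iv bolus of 0.1 mg/kg is given over 20–30 s, and 30 min later two more 30-min periods follow, with iv fluid replacement. Urine volume, Na+, K+ and inulin counts are measured, and GFR and fractional excretion are calculated by standard formulae. Paired t test, n = 8.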

[6] = organism: Rattus norvegicus; experiment: Fractional excretion of K+ (percent of filtered load) in rat; type: functional; in short: as §2
[7] = organism: Rattus norvegicus; experiment: Fractional excretion of Na+ (percent of filtered load) in rat; type: functional; in short: as §2
[8] = organism: Rattus norvegicus; experiment: Fractional delivery of K+ to puncture site (percent of filtered load) of early distal tubular segments in the exposed kidney; type: functional
In short: (§3)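 Male adult Sprague-Dawley rats prepared for free-flow micropuncture, infused with Ringer's solution at 2 mL/100 g per h plus [3H]inulin (100 μCi/h). Early and late distal tubular fluid sampled from the exposed kidney during control periods and after a single iv bolus of 0.1 mg/kg given over 20–30 s. Control and treated groups compared by unpaired t test.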

[9] = organism: Rattus norvegicus; experiment: Fractional delivery of K+ to puncture site (percent of filtered load) of late distal tubular segments in the exposed kidney; type: functional; in short: as §3
[10] = organism: Rattus norvegicus; experiment: Fractional delivery of Na+ to puncture site (percent of filtered load) of early distal tubular segments in the exposed kidney; type: functional; in short: as §3
[11] = organism: Rattus norvegicus; experiment: Fractional delivery of Na+ to puncture site (percent of filtered load) of late distal tubular segments in the exposed kidney; type: functional; in short: as §3
[12] = organism: Rattus norvegicus; experiment: Urine-to-plasma concentration ratio for inulin in rat; type: functional; in short: as §2
[13] = organism: Rattus norvegicus; experiment: K+ concentration in plasma sample of rat; type: functional, organism-based; in short: as §2
[14] = organism: Rattus norvegicus; experiment: Na+ concentration in plasma sample of rat; type: functional, organism-based; in short: as §2
[15] = organism: Rattus norvegicus; experiment: Single nephron glomerular filtration rate of early distal tubular segments in the exposed kidney; type: functional; in short: as §3
[16] = organism: Rattus norvegicus; experiment: Single nephron glomerular filtration rate of late distal tubular segments in the exposed kidney; type: functional; in short: as §3
[17] = organism: Rattus norvegicus; experiment: Tubular fluid-to-plasma concentration ratio for inulin of early distal tubular segments in the exposed kidney; type: functional; in short: as §3
[18] = organism: Rattus norvegicus; experiment: Tubular fluid-to-plasma concentration ratio for inulin of late distal tubular segments in the exposed kidney; type: functional; in short: as §3
[19] = organism: Rattus norvegicus; experiment: Urine flow rate of early distal tubular segments in the exposed kidney; type: functional; in short: as §3
[20] = organism: Rattus norvegicus; experiment: Urine flow rate of late distal tubular segments in the exposed kidney; type: functional; in short: as §3
[21] = organism: Rattus norvegicus; experiment: Urine flow rate per kidney was evaluated in rat; type: functional; in short: as §2
[22] = Ratio of number of tubules/number of rats of late distal tubular segments in the exposed kidney; type: functional

With `CCOC(=O)C1Cc2cc(Cc3cc(CN)c(O)c(CN)c3)c(Cl)c(Cl)c2O1` (centres undefined) the ED2 [1] was 49 mg/kg.

For `CCOC(=O)C1Cc2cc(C(=O)c3cc(CN(C)C)c(O)c(CN(C)C)c3)c(Cl)c(Cl)c2O1` (centres undefined), the ED2 [1] was 1.82 mg/kg.

With `NCc1cc(C(=O)c2cc3c(c(Cl)c2Cl)OC(CO)C3)ccc1O` (centres undefined) the ED2 [1] was 0.95 mg/kg.

In the case of `CCOC(=O)C1Cc2cc(Cc3ccc(O)c(CN)c3)c(Cl)c(Cl)c2O1` (centres undefined), the ED2 [1] is reported as 8 mg/kg.

Molecule `NS(=O)(=O)c1cc(C(=O)O)c(NCc2ccco2)cc1Cl` [FUROSEMIDE] has an ED5 [2] of 3.5 mg/kg and an ED2 [3] of 9.5 mg/kg.

In the case of `NCc1cc(C(=O)c2cc3c(c(Cl)c2Cl)OC(C(=O)O)C3)ccc1O` (centres undefined), the ED2 [4] is reported as “inactive”.

`CCCCNc1cc(C(=O)O)cc(S(N)(=O)=O)c1Oc1ccccc1` [BUMETANIDE] gave an ED5 [2] of 0.15 mg/kg and an ED2 [3] of 8.5 mg/kg.

In the case of `NCc1cc(Cc2cc3c(c(Cl)c2Cl)OC(CO)C3)ccc1O` (centres undefined), the ED2 [1] is reported as 10.2 mg/kg.

`CCOC(=O)C1Cc2cc(C(=O)c3cc(Cl)c(O)c(CN)c3)c(Cl)c(Cl)c2O1` (centres undefined) showed an ED2 [1] of 21.5 mg/kg.

`NS(=O)(=O)c1cc(C(=O)O)cc(N2CCCC2)c1Oc1ccccc1` [PIRETANIDE] showed an ED5 [2] of 0.25 mg/kg and an ED2 [3] of 0.89 mg/kg.

Work on `NCc1cc(C(=O)c2cc3c(c(Cl)c2Cl)OC(C(N)=O)C3)ccc1O` (centres undefined) yielded an ED2 [1] of 2.95 mg/kg.

`CCOC(=O)C1Cc2cc(C(=O)c3ccc(O)c(CN)c3)c(Cl)c(Cl)c2O1` (centres undefined) showed an ED5 [2] of 0.11 mg/kg, an ED2 [3] of 0.12 mg/kg and a GFR [5] of 0.46 mL/min. It also gave an FE [6] of 54.6%, an FE [7] of 6.3% and an FD [8] of 23%. It also gave an FD [9] of 23.6%, an FD [10] of 13.6% and an FD [11] of 8.1%. It also gave a U/P [12] of 19.7, a Plasma [13] of 3.57 mM and a Plasma [14] of 144 mM. It also gave an SNGFR [15] of 35.7 nL/min, an SNGFR [16] of 33.9 nL/min and a TF/P [17] of 4.39. It also gave a TF/P [18] of 8.48, a Rate [19] of 8.2 nL/min and a Rate [20] of 4.6 nL/min. For the same molecule, the Rate [21] was 67.6 µL/min and the Ratio [22] was 8.

Source: ChEMBL document CHEMBL1122991, “[(Aminomethyl)aryloxy]acetic acid esters. A new class of high-ceiling diuretics. 4. Substituted 6,7-dichloro-2,3-dihydrobenzofurans derived by ring annelation” (1985)
